Reference: ChEMBL document CHEMBL4350961, “Discovery of Pyrrolo[3,2- d]pyrimidin-4-one Derivatives as a New Class of Potent and Cell-Active Inhibitors of P300/CBP-Associated Factor Bromodomain” (J Med Chem, 2019)
Active and inactive are the calls of the source. The rule behind the calls is not given here.

Columns and labels:
MEF [1] = test: Effect on Dmrta2 gene expression in MEF cells at 2.5 uM measured after 48 hrs by RNA-sequencing analysis relative to control; format: functional, Mus musculus
Procedure, shortened: (§1)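 Mouse embryonic fibroblasts treated 48 h; negative-control enantiomer at 2.5 µM, DMSO as blank. Total RNA extracted with TRIzol, checked by NanoDrop, then RNA-seq with n = 3 per set. Genes called changed at >1.5-fold with p < 0.05 against blank.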

MEF [2] = test: Effect on Ttbk1 gene expression in MEF cells at 2.5 uM measured after 48 hrs by RNA-sequencing analysis relative to control; format: functional, Mus musculus; procedure, shortened: as §1
MEF [3] = test: Effect on Mpz gene expression in MEF cells at 2.5 uM measured after 48 hrs by RNA-sequencing analysis relative to control; format: functional, Mus musculus; procedure, shortened: as §1
MEF [4] = test: Effect on Clec5a gene expression in MEF cells at 2.5 uM measured after 48 hrs by RNA-sequencing analysis relative to control; format: functional, Mus musculus; procedure, shortened: as §1
MEF [5] = test: Effect on Slitrk6 gene expression in MEF cells at 2.5 uM measured after 48 hrs by RNA-sequencing analysis relative to control; format: functional, Mus musculus; procedure, shortened: as §1
MEF [6] = test: Effect on Acod1 gene expression in MEF cells at 2.5 uM measured after 48 hrs by RNA-sequencing analysis relative to control; format: functional, Mus musculus; procedure, shortened: as §1
MEF [7] = test: Effect on Tnfsf15 gene expression in MEF cells at 2.5 uM measured after 48 hrs by RNA-sequencing analysis relative to control; format: functional, Mus musculus; procedure, shortened: as §1
MEF [8] = test: Effect on plekhb1 gene expression in MEF cells at 2.5 uM measured after 48 hrs by RNA-sequencing analysis relative to control; format: functional, Mus musculus
Procedure, shortened: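 MEF cells treated for 48 h with test compound, with (S,S) enantiomer at 2.5 µM as negative control and DMSO as blank; total RNA (TRIzol, n = 3 per set) analysed by RNA-seq; genes counted as changed at >1.5-fold, p < 0.05, relative to blank control.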

MEF [9] = test: Effect on Snhg11 gene expression in MEF cells at 2.5 uM measured after 48 hrs by RNA-sequencing analysis relative to control; format: functional, Mus musculus; procedure, shortened: as §1
MEF [10] = test: Effect on Gabra4 gene expression in MEF cells at 2.5 uM measured after 48 hrs by RNA-sequencing analysis relative to control; format: functional, Mus musculus; procedure, shortened: as §1
MEF [11] = test: Effect on Gm3173 gene expression in MEF cells at 2.5 uM measured after 48 hrs by RNA-sequencing analysis relative to control; format: functional, Mus musculus; procedure, shortened: as §1
MEF [12] = test: Effect on Pkdrej gene expression in MEF cells at 2.5 uM measured after 48 hrs by RNA-sequencing analysis relative to control; format: functional, Mus musculus; procedure, shortened: as §1
MEF [13] = test: Effect on Fmn2 gene expression in MEF cells at 2.5 uM measured after 48 hrs by RNA-sequencing analysis relative to control; format: functional, Mus musculus; procedure, shortened: as §1
MEF [14] = test: Effect on Celsr1 gene expression in MEF cells at 2.5 uM measured after 48 hrs by RNA-sequencing analysis relative to control; format: functional, Mus musculus; procedure, shortened: as §1
MEF [15] = test: Effect on Zfp551 gene expression in MEF cells at 2.5 uM measured after 48 hrs by RNA-sequencing analysis relative to control; format: functional, Mus musculus; procedure, shortened: as §1
[16] = target: Histone acetyltransferase KAT2B (Homo sapiens, UniProt Q92831); test: Binding affinity to human N-terminal His-tagged PCAF by isothermal titration calorimetry
MEF [17] = test: Effect on Guca1a gene expression in MEF cells at 2.5 uM measured after 48 hrs by RNA-sequencing analysis relative to control; format: functional, Mus musculus; procedure, shortened: as §1
MEF [18] = test: Effect on Tnnt2 gene expression in MEF cells at 2.5 uM measured after 48 hrs by RNA-sequencing analysis relative to control; format: functional, Mus musculus; procedure, shortened: as §1
[19] = target: Tau-tubulin kinase 1 (Homo sapiens) (UniProt Q5TCY1); test: Inhibition of human TTBK1 (1 to 479 residues) using Casein as substrate measured after 40 mins in presence of [gamma33P]ATP by scintillation counting method
[20] = target: Tyrosine-protein kinase ITK/TSK (Homo sapiens) (UniProt Q08881); test: Inhibition of recombinant human ITK (352 to 617 residues) at 10 uM using myelin basic protein as substrate measured after 40 mins in presence of [gamma33P]ATP by scintillation counting method
[21] = tested on: Mast/stem cell growth factor receptor Kit (Homo sapiens), P10721 [V560G]; test: Inhibition of recombinant human c-Kit V560G mutant (544 to end residues) at 10 uM using GGMEDIYFEFMGGKKK as substrate measured after 40 mins in presence of [gamma33P]ATP by scintillation counting method
Homo sapiens = species: Homo sapiens; test: Inhibition of recombinant full-length human AURKA I31F mutant at 10 uM using LRRASLG as substrate measured after 40 mins in presence of [gamma33P]ATP by scintillation counting method
[22] = Oral bioavailability in Sprague-Dawley rat at 10 mg/kg administered via gavage by LC-MS/MS analysis; format: ADME, organism-based; details: in vivo
[23] = tested on: Proto-oncogene tyrosine-protein kinase receptor Ret (Homo sapiens), P07949 [V804L]; test: Inhibition of human Ret V804L mutant (658 to end residues) using KKKSPGEYVNIEFG as substrate measured after 40 mins in presence of [gamma33P]ATP by scintillation counting method
Procedure, shortened: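 Kinase panel of 422 kinases screened by Eurofins KinaseProfiler at a single test-compound concentration of 10 µM.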

[24] = target: SWI/SNF-related matrix-associated actin-dependent regulator of chromatin subfamily A member 4 (Homo sapiens) (UniProt P51532); test: Binding affinity to human partial length SMARCA4 (A1448 to S1575 residues) expressed in bacterial expression system at 1 uM by BROMOscan assay
Procedure, shortened: (§2)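 BROMOscan bromodomain cross-screen run by an outside service, compound at 1 µM against 32 recombinant bromodomains. Binding given as percent of control.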

[25] = target: Bromodomain-containing protein 3 (Homo sapiens) (UniProt Q15059); test: Binding affinity to human partial length BRD3 bromodomain 1 (P24 to E144 residues) expressed in bacterial expression system at 1 uM by BROMOscan assay; procedure, shortened: as §2
[26] = target: MAP/microtubule affinity-regulating kinase 4 (Homo sapiens) (UniProt Q96L34); test: Inhibition of recombinant full-length human MARK4 at 10 uM using KKKVSRSGLYRSPSMPENLNRPR as substrate measured after 40 mins in presence of [gamma33P]ATP by scintillation counting method
[27] = target: Muscle, skeletal receptor tyrosine-protein kinase (Homo sapiens) (UniProt O15146); test: Inhibition of recombinant human MuSK (530 to end residues) at 10 uM using myelin basic protein as substrate measured after 40 mins in presence of [gamma33P]ATP by scintillation counting method
[28] = target: Serine/threonine-protein kinase Nek9 (Homo sapiens) (UniProt Q8TD19); test: Inhibition of recombinant human NEK9 (1 to 324 residues) at 10 uM using myelin basic protein as substrate measured after 40 mins in presence of [gamma33P]ATP by scintillation counting method
[29] = target: Serine/threonine-protein kinase 24 (Homo sapiens) (UniProt Q9Y6E0); test: Inhibition of recombinant human MST3 (1 to 304 residues) at 10 uM using ERMRPRKRQGSVRRRV as substrate measured after 40 mins in presence of [gamma33P]ATP by scintillation counting method
Sequence of Serine/threonine-protein kinase 24 (Homo sapiens) (Q9Y6E0 whole entry, looked up, the tested form may be a part): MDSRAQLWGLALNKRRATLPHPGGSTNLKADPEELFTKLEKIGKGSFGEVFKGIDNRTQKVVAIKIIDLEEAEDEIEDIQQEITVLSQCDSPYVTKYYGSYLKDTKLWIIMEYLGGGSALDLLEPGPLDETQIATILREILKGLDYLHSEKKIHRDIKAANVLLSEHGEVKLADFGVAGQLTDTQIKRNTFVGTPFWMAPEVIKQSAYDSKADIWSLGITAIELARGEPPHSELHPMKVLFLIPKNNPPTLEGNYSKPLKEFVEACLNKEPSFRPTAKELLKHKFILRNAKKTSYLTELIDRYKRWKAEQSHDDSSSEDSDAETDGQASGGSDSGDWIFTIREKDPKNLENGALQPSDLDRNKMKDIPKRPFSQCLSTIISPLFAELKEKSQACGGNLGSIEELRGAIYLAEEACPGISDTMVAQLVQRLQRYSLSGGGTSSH

Sequence of Histone acetyltransferase KAT2B (Q92831 whole entry): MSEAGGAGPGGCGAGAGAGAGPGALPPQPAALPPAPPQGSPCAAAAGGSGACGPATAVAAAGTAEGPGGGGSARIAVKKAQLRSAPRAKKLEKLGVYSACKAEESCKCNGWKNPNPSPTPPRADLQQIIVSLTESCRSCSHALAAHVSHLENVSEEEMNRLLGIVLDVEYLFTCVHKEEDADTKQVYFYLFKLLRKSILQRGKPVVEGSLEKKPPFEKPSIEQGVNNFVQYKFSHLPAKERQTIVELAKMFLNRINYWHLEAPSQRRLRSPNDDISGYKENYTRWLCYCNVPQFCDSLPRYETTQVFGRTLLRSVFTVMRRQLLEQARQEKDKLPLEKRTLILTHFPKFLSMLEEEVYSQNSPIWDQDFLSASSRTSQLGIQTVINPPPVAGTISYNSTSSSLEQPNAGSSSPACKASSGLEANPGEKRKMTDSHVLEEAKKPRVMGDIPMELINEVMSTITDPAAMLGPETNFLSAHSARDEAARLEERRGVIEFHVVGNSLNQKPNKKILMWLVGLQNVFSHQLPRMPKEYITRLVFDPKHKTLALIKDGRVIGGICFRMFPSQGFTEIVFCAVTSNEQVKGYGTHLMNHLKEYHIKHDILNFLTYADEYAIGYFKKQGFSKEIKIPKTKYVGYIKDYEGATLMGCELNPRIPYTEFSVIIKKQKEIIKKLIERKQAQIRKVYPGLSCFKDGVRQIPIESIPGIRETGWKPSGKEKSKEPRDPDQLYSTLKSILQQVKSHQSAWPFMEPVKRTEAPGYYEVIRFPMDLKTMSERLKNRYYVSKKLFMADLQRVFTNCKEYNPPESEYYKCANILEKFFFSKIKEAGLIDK
Sequence of Tyrosine-protein kinase ITK/TSK (Homo sapiens) (Q08881 whole entry, the tested form may be a part): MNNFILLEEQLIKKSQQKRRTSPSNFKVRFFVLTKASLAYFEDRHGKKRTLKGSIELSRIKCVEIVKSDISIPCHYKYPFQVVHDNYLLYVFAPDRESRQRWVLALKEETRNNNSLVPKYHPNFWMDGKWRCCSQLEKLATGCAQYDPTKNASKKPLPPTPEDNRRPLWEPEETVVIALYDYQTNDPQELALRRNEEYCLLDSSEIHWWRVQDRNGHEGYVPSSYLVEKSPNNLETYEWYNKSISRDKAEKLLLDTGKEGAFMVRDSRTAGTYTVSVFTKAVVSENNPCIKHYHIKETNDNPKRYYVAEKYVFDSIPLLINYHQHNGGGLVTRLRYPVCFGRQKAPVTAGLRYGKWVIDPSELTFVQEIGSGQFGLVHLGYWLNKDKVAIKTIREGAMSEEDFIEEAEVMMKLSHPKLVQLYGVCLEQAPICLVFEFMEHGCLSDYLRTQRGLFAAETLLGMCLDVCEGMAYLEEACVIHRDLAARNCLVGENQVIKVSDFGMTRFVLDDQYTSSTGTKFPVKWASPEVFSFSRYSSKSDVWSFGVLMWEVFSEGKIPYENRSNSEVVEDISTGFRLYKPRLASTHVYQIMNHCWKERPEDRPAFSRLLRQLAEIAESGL
Sequence of Serine/threonine-protein kinase Nek9 (Homo sapiens) (Q8TD19 whole entry, the tested form may be a part): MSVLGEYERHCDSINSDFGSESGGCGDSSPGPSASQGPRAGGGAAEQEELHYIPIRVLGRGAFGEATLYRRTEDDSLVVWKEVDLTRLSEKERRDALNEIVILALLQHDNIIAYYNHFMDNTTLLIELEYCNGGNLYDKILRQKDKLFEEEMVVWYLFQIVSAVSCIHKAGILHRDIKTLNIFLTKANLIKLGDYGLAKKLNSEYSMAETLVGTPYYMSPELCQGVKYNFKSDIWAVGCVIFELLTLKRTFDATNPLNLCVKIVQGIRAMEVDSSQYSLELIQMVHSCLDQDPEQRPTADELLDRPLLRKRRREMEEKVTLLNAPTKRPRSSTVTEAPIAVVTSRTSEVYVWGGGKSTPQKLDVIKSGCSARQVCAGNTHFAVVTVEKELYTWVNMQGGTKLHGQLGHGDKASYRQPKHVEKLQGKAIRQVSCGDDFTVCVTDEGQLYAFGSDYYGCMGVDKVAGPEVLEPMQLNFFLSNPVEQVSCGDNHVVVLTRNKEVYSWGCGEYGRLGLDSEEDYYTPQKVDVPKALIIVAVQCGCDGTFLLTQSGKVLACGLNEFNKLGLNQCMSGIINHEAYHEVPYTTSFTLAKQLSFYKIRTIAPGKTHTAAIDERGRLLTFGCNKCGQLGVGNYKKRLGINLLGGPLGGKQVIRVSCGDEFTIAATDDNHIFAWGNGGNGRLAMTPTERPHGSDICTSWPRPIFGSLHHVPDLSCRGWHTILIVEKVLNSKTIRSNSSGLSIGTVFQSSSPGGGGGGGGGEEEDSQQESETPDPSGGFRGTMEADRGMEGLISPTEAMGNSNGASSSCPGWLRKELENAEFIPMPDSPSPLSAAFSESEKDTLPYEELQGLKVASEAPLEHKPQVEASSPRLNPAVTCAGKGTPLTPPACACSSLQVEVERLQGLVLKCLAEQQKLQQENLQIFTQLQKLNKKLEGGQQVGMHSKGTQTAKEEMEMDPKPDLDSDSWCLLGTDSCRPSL
Sequence of Proto-oncogene tyrosine-protein kinase receptor Ret (Homo sapiens), P07949 [V804L] (P07949 whole entry V804L): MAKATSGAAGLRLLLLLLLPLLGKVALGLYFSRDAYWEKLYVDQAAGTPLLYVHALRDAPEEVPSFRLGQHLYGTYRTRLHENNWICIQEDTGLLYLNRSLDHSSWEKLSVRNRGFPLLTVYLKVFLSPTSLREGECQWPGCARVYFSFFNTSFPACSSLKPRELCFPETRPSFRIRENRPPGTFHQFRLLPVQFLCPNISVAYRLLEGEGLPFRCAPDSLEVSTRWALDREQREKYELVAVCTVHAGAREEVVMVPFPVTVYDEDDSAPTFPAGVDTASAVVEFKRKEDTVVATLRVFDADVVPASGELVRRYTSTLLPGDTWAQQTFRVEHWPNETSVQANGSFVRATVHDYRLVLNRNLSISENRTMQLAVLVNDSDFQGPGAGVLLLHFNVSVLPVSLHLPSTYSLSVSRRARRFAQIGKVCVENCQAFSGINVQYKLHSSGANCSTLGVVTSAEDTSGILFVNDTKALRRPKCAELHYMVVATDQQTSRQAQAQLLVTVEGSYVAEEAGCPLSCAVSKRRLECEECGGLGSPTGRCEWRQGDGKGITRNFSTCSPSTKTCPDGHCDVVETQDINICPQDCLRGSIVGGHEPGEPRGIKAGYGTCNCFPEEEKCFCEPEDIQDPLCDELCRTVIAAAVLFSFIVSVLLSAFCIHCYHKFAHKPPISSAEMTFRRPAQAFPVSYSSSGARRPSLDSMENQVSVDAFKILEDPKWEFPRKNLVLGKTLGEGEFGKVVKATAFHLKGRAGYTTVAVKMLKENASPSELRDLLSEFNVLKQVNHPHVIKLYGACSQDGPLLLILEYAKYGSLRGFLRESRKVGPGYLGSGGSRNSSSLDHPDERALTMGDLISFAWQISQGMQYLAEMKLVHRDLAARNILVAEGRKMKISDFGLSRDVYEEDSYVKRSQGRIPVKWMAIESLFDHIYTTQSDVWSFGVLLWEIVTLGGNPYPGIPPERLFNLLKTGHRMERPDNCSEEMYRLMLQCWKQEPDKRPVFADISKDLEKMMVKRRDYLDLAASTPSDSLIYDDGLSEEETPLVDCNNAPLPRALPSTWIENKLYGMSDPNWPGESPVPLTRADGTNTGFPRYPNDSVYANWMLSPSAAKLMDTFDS
Sequence of MAP/microtubule affinity-regulating kinase 4 (Homo sapiens) (Q96L34 whole entry): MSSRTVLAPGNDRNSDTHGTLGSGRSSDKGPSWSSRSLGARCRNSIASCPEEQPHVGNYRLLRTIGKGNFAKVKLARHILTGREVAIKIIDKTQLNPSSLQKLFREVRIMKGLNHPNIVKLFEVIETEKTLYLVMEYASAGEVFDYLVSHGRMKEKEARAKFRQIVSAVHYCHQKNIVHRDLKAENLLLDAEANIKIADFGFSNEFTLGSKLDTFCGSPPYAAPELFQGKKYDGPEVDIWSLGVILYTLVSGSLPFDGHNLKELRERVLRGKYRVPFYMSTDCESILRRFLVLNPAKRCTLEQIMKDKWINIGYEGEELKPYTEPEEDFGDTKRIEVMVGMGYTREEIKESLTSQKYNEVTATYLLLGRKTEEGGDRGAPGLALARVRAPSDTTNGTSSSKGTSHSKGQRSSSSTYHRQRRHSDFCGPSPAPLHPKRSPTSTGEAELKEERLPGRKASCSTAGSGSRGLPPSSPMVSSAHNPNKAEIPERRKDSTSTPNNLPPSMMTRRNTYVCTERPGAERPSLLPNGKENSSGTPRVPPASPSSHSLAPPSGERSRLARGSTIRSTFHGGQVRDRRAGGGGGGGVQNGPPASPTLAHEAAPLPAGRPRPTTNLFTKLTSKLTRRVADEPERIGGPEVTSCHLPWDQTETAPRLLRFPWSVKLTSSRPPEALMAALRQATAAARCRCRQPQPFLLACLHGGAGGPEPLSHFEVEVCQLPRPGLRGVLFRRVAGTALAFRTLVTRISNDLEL

Row | SMILES | fold change (FC) (MEF [1]) | fold change (FC) (MEF [2]) | fold change (FC) (MEF [3]) | fold change (FC) (MEF [4]) | fold change (FC) (MEF [5]) | fold change (FC) (MEF [6]) | fold change (FC) (MEF [7]) | fold change (FC) (MEF [8]) | fold change (FC) (MEF [9]) | fold change (FC) (MEF [10]) | fold change (FC) (MEF [11]) | fold change (FC) (MEF [12]) | fold change (FC) (MEF [13]) | fold change (FC) (MEF [14]) | fold change (FC) (MEF [15]) | Kd [16] | fold change (FC) (MEF [17]) | fold change (FC) (MEF [18]) | other results
1 | CN1C[C@@H](Nc2nc3cc[nH]c3c(=O)n2C)C[C@@H](c2ccc3c(c2)OCCO3)C1 | >1.5 | >1.5 | >1.5 | >1.5 | >1.5 | >1.5 | >1.5 | >1.5 | >1.5 | >1.5 | >1.5 | >1.5 | >1.5 | >1.5 | >1.5 | > 10000 nM | >1.5 | >1.5 | –
2 | CN1C[C@H](Nc2nc3cc[nH]c3c(=O)n2C)C[C@H](c2ccc3c(c2)OCCO3)C1 | >1.5 | >1.5 | >1.5 | >1.5 | >1.5 | >1.5 | >1.5 | >1.5 | >1.5 | >1.5 | >1.5 | >1.5 | >1.5 | >1.5 | >1.5 | 78 nM | >1.5 | >1.5 | inhibition [19]: inactive; inhibition [20]: inactive; inhibition [21]: inactive; inhibition (Homo sapiens): inactive; bioavailability [22]: 52%; inhibition [23]: inactive; Activity [24]: inactive; Activity [25]: inactive; inhibition [26]: inactive; inhibition [27]: inactive; inhibition [28]: inactive; inhibition [29]: inactive
